In article PMC4002122 (Chemical Research in Toxicology, 2014):

Experiments:
Type in all cases: in vitro ADME
[1] = target: T1, UGT1A3 (Homo sapiens, UniProt P35503); test: Screening of recombinant UGT1A3 for glucuronidation activity; conditions: 250 μM substrate, 5 μg protein, 60 min, 37 °C
T1 sequence (P35503 29-534): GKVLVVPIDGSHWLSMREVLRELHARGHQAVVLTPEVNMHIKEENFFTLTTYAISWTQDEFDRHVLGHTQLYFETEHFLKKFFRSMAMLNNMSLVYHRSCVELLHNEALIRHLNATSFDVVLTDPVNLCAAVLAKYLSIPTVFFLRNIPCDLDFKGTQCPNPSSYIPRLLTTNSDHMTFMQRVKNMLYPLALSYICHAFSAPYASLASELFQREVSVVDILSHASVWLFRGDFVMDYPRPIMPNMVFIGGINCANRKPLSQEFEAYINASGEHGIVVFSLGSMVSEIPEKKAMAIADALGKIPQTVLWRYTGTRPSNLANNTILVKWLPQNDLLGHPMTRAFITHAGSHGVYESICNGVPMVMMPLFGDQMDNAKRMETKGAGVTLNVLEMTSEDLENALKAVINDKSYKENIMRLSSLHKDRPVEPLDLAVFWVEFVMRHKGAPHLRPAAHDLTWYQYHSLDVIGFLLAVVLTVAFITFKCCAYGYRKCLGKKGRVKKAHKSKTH
How it was run: (§1)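 UGT1A1, 1A3, 1A4 and 1A6–1A10 were His-tagged and expressed in baculovirus-infected Sf9 cells; UGT2B4, 2B7, 2B15 and 2B17 were commercial membranes run per supplier protocol. 5 μg membrane protein with 250 μM substrate, 2 mM UDP-GlcUA, Tris–HCl pH 7.4, MgCl2, saccharolactone, 2% DMSO; 37 °C, 60 min; no-substrate controls. Products measured by HPLC-UV/vis; β-glucuronidase hydrolysis separated O- from carboxyl glucuronides.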

[2] = target: T2, UGT1A4 (Homo sapiens, UniProt P22310); test: Screening of recombinant UGT1A4 for glucuronidation activity; conditions: 250 μM substrate, 5 μg protein, 60 min, 37 °C
T2 sequence (P22310 29-534): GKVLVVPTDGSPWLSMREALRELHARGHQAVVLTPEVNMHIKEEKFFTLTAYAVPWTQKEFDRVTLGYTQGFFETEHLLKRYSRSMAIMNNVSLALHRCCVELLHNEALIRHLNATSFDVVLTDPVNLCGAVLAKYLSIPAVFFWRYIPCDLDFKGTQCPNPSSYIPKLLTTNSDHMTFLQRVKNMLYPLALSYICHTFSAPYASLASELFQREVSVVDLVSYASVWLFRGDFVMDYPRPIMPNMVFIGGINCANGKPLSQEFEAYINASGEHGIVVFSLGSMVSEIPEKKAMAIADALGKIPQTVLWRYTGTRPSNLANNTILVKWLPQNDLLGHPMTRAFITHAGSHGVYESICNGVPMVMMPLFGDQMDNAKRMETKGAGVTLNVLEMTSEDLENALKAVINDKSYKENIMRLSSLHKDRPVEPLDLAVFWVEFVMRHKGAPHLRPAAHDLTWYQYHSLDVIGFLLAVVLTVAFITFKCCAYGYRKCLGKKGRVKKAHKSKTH
How it was run: as §1

[3] = target: T3, UGT1A9 (Homo sapiens, UniProt O60656); test: Screening of recombinant UGT1A9 for glucuronidation activity; conditions: 250 μM substrate, 5 μg protein, 60 min, 37 °C
T3 sequence (O60656 26-530): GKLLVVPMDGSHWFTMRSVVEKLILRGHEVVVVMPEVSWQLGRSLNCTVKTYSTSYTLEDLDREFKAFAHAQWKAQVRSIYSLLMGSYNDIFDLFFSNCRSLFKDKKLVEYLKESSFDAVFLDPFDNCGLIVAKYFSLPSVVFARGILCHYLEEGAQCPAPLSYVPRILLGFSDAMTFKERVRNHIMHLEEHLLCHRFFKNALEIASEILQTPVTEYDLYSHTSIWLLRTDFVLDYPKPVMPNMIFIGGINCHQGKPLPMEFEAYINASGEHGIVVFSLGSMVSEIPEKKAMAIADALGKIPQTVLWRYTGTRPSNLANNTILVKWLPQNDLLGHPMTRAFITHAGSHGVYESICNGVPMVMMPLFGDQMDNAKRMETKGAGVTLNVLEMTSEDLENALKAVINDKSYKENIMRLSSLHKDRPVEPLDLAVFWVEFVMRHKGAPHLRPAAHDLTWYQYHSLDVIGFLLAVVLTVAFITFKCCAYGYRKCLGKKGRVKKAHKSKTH
How it was run: as §1

[4] = target: T4, UGT2B15 (Homo sapiens, UniProt P54855); test: Screening of recombinant UGT2B15 for glucuronidation activity; conditions: 250 μM substrate, 5 μg protein, 60 min, 37 °C
T4 sequence (P54855 24-530): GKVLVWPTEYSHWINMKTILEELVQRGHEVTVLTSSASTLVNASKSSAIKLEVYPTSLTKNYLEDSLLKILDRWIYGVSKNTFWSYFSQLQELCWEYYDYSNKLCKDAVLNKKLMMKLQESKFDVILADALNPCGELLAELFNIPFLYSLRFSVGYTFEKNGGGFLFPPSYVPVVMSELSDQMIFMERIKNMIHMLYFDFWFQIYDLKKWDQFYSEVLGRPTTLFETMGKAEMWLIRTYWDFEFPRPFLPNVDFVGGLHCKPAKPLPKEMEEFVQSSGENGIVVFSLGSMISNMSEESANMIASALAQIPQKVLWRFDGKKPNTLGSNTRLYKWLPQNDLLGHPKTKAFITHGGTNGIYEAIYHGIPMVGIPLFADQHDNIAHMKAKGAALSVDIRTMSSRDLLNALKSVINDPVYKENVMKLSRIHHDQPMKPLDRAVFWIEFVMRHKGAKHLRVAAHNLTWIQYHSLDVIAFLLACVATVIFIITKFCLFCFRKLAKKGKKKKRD
How it was run: as §1

[5] = Glucuronidation by human intestinal microsomes; conditions: 0.25 mM substrate, 60 min
How it was run: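 Microsomes from individual human livers (10 donors), a pooled liver sample and hepatosomes, or from intestines (13 donors). Substrate dried from ethanol, redissolved in DMSO and sonicated. Incubated 37 °C, 60 min; ethanol stop, centrifuged. Glucuronides measured by reversed-phase HPLC-UV; nmol/mg/min, median and range.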

glucuronidation activity (glucuronide formed) [1]	glucuronidation activity (glucuronide formed) [2]	glucuronidation activity (glucuronide formed) [3]	glucuronidation activity (glucuronide formed) [4]	metabolites produced ([5]; donors HI34, HI36, HI40, and HI41)	metabolites produced ([5]; remaining donors with activity)	metabolites produced ([5]; all other donors (than HI27, HI29, HI30))	Structure (SMILES)	glucuronidation activity ([5]; donors HI27, HI28, HI29, and HI54)	glucuronidation activity ([5]; donors HI27, HI29, and HI30)
No activity	No activity	No activity	No activity	–	–	–	COc1cc(/C=C/c2cc([N+](=O)[O-])c(O)c([N+](=O)[O-])c2)cc(OC)c1 [DNR-1, (E)-4-(3,5-dimethoxystyryl)-2,6-dinitrophenol]	–	–
both COO- and O-glucuronides	not active	only the hydroxyl metabolite	–	only one (the hydroxyl) metabolite	two (hydroxyl and carboxyl) metabolites	–	COc1ccc(/C=C(/C(=O)O)c2cc(OC)c(OC)c(OC)c2)cc1O [NI-12a, (E)-3-(3-hydroxy-4-methoxyphenyl)-2-(3,4,5-trimethoxyphenyl)acrylic acid]	failed to display glucuronidation activity	–

Structure (SMILES)	glucuronidation activity (glucuronide formed) [1]	glucuronidation activity (glucuronide formed) [2]	glucuronidation activity (glucuronide formed) [3]	glucuronidation activity (glucuronide formed) [4]	metabolites produced ([5]; donors HI34, HI36, HI40, and HI41)	metabolites produced ([5]; remaining donors with activity)	metabolites produced ([5]; all other donors (than HI27, HI29, HI30))	glucuronidation activity ([5]; donors HI27, HI28, HI29, and HI54)	glucuronidation activity ([5]; donors HI27, HI29, and HI30)
COc1ccc(C=Cc2cc(OC)cc(OC)c2/C=N/O)cc1 [NI-ST-05, (E)-2,4-dimethoxy-6-(4-methoxystyryl)benzaldehyde oxime]	inactive	inactive	catalyzed the formation of the C=N–O-glucuronide	inactive	–	–	one metabolite	–	failed to display glucuronidation activity
